HKDC1 inh: blocks human hexokinase HKDC1 activity; recombinant HKDC1, G6PDH/diaphorase resazurin coupled fluorescence; inhibition, % at 20 µM; 0.16% of 340,000 active; AID 493160;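 active = inhibition above about 35% when tested at 20 µM, limit read from the data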;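 also: plate controls were DMSO wells with enzyme for no effect and DMSO wells lacking enzyme for full effect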
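Material – in-house recombinant HK5 (HKDC1) enzyme · Quantity – HKDC1 at 5 µg/mL · Buffer or medium – pH 8.0 Tris buffer with 10 mM MgCl2 · Reagent – glucose with 1 mM ATP · Dosing – single 20 µM dose · Times – reaction time 90 min, room temperature, protected from light · Technique – resorufin fluorescence at 613 nm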
TbHK1 inh: blocks Trypanosoma brucei hexokinase 1 activity; recombinant TbHK1, G6PDH-coupled NADH A340; inhibition, % at 10 µM; 0.11% of 220,000 active; AID 1430;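 active = inhibition of 50% or more in the single-dose primary screen; inactive = inhibition below 50%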
PGE2 EP2 inh: blocks the human prostaglandin E2 receptor EP2 | AID 1422 | C6 glioma cells expressing human EP2, cAMP TR-FRET; cells stimulated with saturating PGE2 | inhibition, % at 25 µM | 0.52% of 260,000 active | P43116;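 active = percent inhibition above 40 after rounding to a whole number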;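 also: rat C6 glioma host cells with rolipram phosphodiesterase inhibitor present; the protocol text gives 20 µM as final concentration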
Target sequence (P43116 whole entry, looked up): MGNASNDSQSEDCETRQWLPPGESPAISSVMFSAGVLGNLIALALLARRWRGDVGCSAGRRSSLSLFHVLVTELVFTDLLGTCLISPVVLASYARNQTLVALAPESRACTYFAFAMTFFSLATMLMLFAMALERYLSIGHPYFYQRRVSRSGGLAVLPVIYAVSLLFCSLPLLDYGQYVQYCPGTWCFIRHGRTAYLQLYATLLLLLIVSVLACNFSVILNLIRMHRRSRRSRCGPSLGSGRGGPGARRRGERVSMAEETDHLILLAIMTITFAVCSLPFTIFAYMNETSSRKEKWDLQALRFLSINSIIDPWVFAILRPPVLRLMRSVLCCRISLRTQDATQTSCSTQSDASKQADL
PfGluPho inh: PfG6PD (Plasmodium falciparum) enzyme inhibition. PfGluPho enzyme, NADPH resazurin-diaphorase fluorescence. inhibition, % at 20 µM. 0.78% of 350,000 active;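 active = inhibition reaching at least a set limit at 20 µM in the primary screen, cut at about 59% in these data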;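 also: 0% = DMSO wells with substrate and 100% = DMSO wells lacking glucose-6-phosphate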
PHOSPHO1 inh: inhibitors of human PHOSPHO1 phosphatase | recombinant PHOSPHO1, absorbance phosphatase assay | 1.1% of 290,000 active | AID 1565 | Q8TCT1 | inhibition, % at 13.3 µM; in the data active = inhibition above about 60%
Target sequence (Q8TCT1 whole entry, looked up): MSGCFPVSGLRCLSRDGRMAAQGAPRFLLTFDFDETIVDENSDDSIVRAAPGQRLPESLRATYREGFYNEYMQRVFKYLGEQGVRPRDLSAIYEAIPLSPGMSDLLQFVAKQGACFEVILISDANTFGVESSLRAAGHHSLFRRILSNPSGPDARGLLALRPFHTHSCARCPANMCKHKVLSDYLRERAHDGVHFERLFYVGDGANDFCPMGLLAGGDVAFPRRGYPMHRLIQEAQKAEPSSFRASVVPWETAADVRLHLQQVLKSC
EP2 modulator: EP2 receptor (human) modulation; P43116; EP2-expressing cells, cAMP HTRF FRET, PGE2 co-stimulation; induction, % at 25 µM; 0.83% of 260,000 active; AID 940;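 active = compounds whose cAMP rise, as percent of the full-agonist control response, exceeds 60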;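 also: rat C6 glioma line stably carrying human EP2 under a CMV promoter; the protocol text gives 20 µM as final concentration; 100% = response of wells given 1 µM PGE2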
PfG6PD confirm: PfG6PD inhibition, single-dose confirmed; shares compounds with PfGluPho inh; recombinant PfGluPho, NADPH-diaphorase-resazurin fluorescence; inhibition, % at 20 µM; 34% of 2,400 active;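 active = inhibition of at least 50% at 20 µM in any single replicate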;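 also: 0% = DMSO with substrate and 100% = DMSO lacking glucose-6-phosphate substrate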
Diaph ctr 10uM: diaphorase inhibition or oxidation at 10 uM NADPH. shares compounds with PfGluPho inh. diaphorase-coupled resazurin reduction, fluorescence, NADPH 10 uM. inhibition, % at 20 µM. 39% of 820 active. AID 504862;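 active = average inhibition reaching 50% or more with the compound at 20 µM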;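 also: resorufin red fluorescence formed as diaphorase reduces resazurin using NADPH; 0% = DMSO with enzyme and 100% = DMSO without enzyme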
Diaphorase 30uM: counter-screen for P. falciparum G6PD inhibitors: diaphorase inhibitors, oxidizers; 29% of 820 active; AID 504863; Diaphorase/resazurin coupled assay, resorufin fluorescence, 30 uM NADPH; inhibition, % at 20 µM; shares compounds with PfGluPho inh;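 active = inhibition averaging 50% or more, tested at 20 µM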;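 also: 0% = DMSO with enzyme and 100% = DMSO wells lacking diaphorase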
The depositor's hits bear a star; . = not tested or not shown. Only some compounds are listed: those with a hit (about 2.5% of all), similar ones and a draw of the others.

SMILES	HKDC1 inh	TbHK1 inh	PGE2 EP2 inh	PfGluPho inh	PHOSPHO1 inh	EP2 modulator	PfG6PD confirm	others
COC(=O)c1c(NC(=O)c2ccc3c(c2)OCO3)sc(C(=O)Nc2ccc(F)cc2)c1C	.	.	11	.	.	-26	.
Clc1ccc(Nc2ncnc3c2cnn3-c2ccccc2)cc1	0	0	11	111*	40	14	19
O=C(Cn1c(-c2cccs2)cc2cccnc21)N1CCOCC1	.	.	7	.	.	-2	.
CN1C(=O)C(N=Nc2ccc([N+](=O)[O-])cc2)SC1=S (stereo not given)	5	.	.	106*	.	.	52*	Diaph ctr 10uM=54*;Diaphorase 30uM=34
CC1CCCN(C(=O)C2CCN(Cc3cccnc3)CC2)C1 (stereo not given)	.	.	8	.	.	0	.
CC1CCN(C(=O)CSc2nnc(COc3cccc4cccnc34)o2)CC1	.	.	8	.	.	-11	.
Cc1ccc(/C=C/C(=O)N2CCN(S(=O)(=O)c3ccc(C)c(C)c3)CC2)o1	8	-20	1	62*	-6	-16	50*	Diaph ctr 10uM=-19;Diaphorase 30uM=-23
O=C(CN1CCC(c2ccc3c(c2)OCO3)CC1)N1CCCCC1	.	.	.	.	.	-17	.
NC(=O)c1ccccc1NC(=O)COC(=O)CSCc1cccc(Cl)c1	-4	.	.	5	.	.	.
CCSc1nc2cc(S(=O)(=O)N3CCOCC3)ccc2o1	-16	.	.	71*	.	.	50*	Diaph ctr 10uM=-18;Diaphorase 30uM=-21
Cc1ccc(C(=O)Nc2nnc(S(=O)(=O)N3CCOCC3)s2)cc1	-4	.	.	101*	23	.	62*	Diaph ctr 10uM=52*;Diaphorase 30uM=51*
CCN(CC)C(=O)CSc1nc(O)c(C(C)C)c(=O)[nH]1	.	.	6	.	.	-10	.
Cc1cc2c(s1)c1cnn(CC(=O)Nc3ccc(N4CCCCCC4)cc3)c(=O)c1n2C	.	.	.	.	.	-1	.
C=CCn1c(=S)[nH]c2ccccc2c1=O	3	1	14	8	3	5	.
S=C(NN=Cc1ccccn1)N(Cc1ccccn1)Cc1ccccn1	-36	.	.	80*	.	.	55*	Diaph ctr 10uM=-9;Diaphorase 30uM=-1
COC(=O)CCCC1=CC2=CC(=O)C(C)(OC(=O)c3cccs3)C(=O)C2=CN1Cc1ccccc1 (stereo not given)	22	-35	7	75*	18	3	43
CC1CC(C)CN(C(=O)Cn2nc3n(C)c4ccccc4n3c2=O)C1 (stereo not given)	.	.	6	.	.	-17	.
O=C(NCCn1cc(SCc2ccc(F)cc2)c2ccccc21)c1ccccc1F	1	4	6	77*	16	25	-13
COc1ccccc1Nc1nc(-c2sc(NC(=O)c3cccc(Cl)c3)nc2C)cs1	.	-19	7	.	-66	9	.
O=C1C(Cl)=C(Nc2ccccc2)C(=O)c2ccccc21	-38	-15	38	-17	-9	-63	.
CC(C)c1nnc(NC(=O)c2ccc3c(c2)OCO3)s1	4	-7	10	73*	23	-20	20
Cc1cccc(NC2SC(=O)N(C)C2=O)c1 (stereo not given)	.	.	11	.	.	6	.
C#CCOCCOCCOCCNc1nc(N2CCN(C(=O)CCCCCCCCCCNC(=O)[C@H](CCC(=O)O)n3cc(CCCCCN)nn3)CC2)nc(N2CCN(C(=O)CCCCCCCCCCNC(=O)[C@@H]([C@H](C)O)n3cc(C)nn3)CC2)n1	-1	.	.	0	.	.	.
N#Cc1ccc(N=c2ssnc2Cl)cc1	-13	48	147*	93*	-88	-29	56*	Diaph ctr 10uM=-32;Diaphorase 30uM=-24
C=CCc1cccc(CN2CCC(O)(c3ccc(C)cc3)CC2)c1O	.	.	10	.	.	28	.
SMILES	HKDC1 inh	TbHK1 inh	PGE2 EP2 inh	PfGluPho inh	PHOSPHO1 inh	EP2 modulator	PfG6PD confirm	others
CCn1c(=O)n(CC)c2cc(S(=O)(=O)N3CCc4ccccc43)ccc21	-10	-3	8	78*	14	-39	44
CCOc1ccc(Cn2c3ccc(OC)cc3c3nc4ccccc4nc32)cc1	-8	7	5	3	-18	18	.
Cc1cc(C)c2c(-n3cccc3)c(NC(=O)OC(C)C)sc2n1	-2	5	11	62*	8	28	22
O=c1c2snc(-c3ccc(F)cc3)c2ncn1CCN1CCCCC1	.	.	6	.	.	-86	.
Cc1cccc(NC(=S)NCCc2ccccc2)n1	-2	-4	9	70*	-145	54	24
O=C(CSc1cn(CCNC(=O)c2c(F)cccc2F)c2ccccc12)NCC1CCCO1 (stereo not given)	-8	.	.	10	23	.	.
Cc1nnc(Sc2cc(NCCO)c([N+](=O)[O-])c3nonc23)s1	10	-11	50*	86*	44	-69	68*	Diaph ctr 10uM=-1;Diaphorase 30uM=20
Cc1cc2nnc(SCC(=O)NC3CCCCC3)n2c2ccccc12	.	.	8	.	.	-53	.
COc1ccc2[nH]c(=O)c(CNc3cccc(C)c3)cc2c1	20	-9	18	69*	28	-6	-2
CCCCNc1cc(NC(C)=O)cc2cc(OC)c(OC)cc12	21	-1	23	72*	18	.	43
Cn1cc(S(=O)(=O)Cc2ccc(F)cc2)c2ccccc21	2	.	.	103*	31	.	62*	Diaph ctr 10uM=69*;Diaphorase 30uM=51*
Cc1ccc(C(=O)Nc2nnc(S(=O)(=O)N3CCCCCC3)s2)cc1	-1	.	.	68*	15	.	6
Cc1cc(C(=O)COc2cccc(-n3cnnn3)c2)c(C)n1-c1ccccc1	-3	-9	6	74*	-1	-4	26
Cc1ccc(NC(=O)c2sc(=S)n(-c3cc(C)ccc3F)c2N)cc1	-8	9	6	75*	-14	-50	25
Cc1cc(SCc2cccc([N+](=O)[O-])c2)nc(=O)[nH]1	-2	.	.	15	26	.	.
CCCCNC(=S)NNC(=O)c1csc(C)c1CC	-11	-2	9	20	1	-2	.
COc1cc(C2CC(=O)N3CN(Cc4ccco4)CSC3=C2C#N)ccc1OCc1ccccc1 (stereo not given)	13	-22	11	60*	41	6	4
COC(=O)c1c(C)n(-c2ccccc2)c2ccc(O)cc12	20	-2	3	63*	7	15	28
O=c1nc(/C=C/c2cccn2-c2ccc([N+](=O)[O-])cc2)cc(C(F)(F)F)[nH]1	16	15	7	1	-15	34	.
Cc1ccccc1OCc1nnc(SCc2nc3ccccc3c(=O)[nH]2)n1C	-5	-2	8	-5	36	28	.
Cc1ccc(-c2cc(N)c(=O)n(CC(=O)NCc3ccc4c(c3)OCO4)n2)o1	.	.	10	.	.	-17	.
O=C(O)c1cc(-c2ccc(-c3ccc(-c4cc(C(=O)O)c5cc(Cl)ccc5n4)cc3)cc2)nc2ccc(Cl)cc12	.	.	21	.	.	-11	.
Nc1sc2c(c1C(=O)c1ccccc1)CCCC2	4	-7	5	53	53	23	.
O=C(/C=C/c1ccco1)Nc1scc(-c2ccccc2)c1C(=O)O	5	-52	10	75*	-8	-29	22

Source: PubChem (several laboratories)
